# Only some compounds are listed: those with a hit (about 3.5% of all), similar ones and a draw of the others.
# MrgX1 ag: agonists of human MrgX1 receptor, primary screen, HEK293 cells, Fluo-4 calcium flux; Mas-related G-protein coupled receptor member X1 (Homo sapiens), Q96LB2; Fluo-4 calcium fluorescence, agonist mode; hits give high values; B-score at 10 µM; 0.44% of 310,000 active;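 active = calcium response B-score plate-corrected fluorescence ratio at least 3 library SD, with starting fluorescence B-score inside 5 SD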
# Target sequence (Q96LB2 whole entry, looked up): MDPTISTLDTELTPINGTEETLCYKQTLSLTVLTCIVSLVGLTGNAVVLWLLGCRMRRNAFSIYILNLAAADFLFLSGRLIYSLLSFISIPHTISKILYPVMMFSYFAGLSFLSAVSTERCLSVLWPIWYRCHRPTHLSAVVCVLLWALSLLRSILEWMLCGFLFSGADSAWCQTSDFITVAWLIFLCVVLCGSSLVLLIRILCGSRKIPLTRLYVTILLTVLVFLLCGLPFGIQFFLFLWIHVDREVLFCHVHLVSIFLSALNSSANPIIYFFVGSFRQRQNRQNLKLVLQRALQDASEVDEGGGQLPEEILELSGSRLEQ
#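 times = overnight plating, then 30 min 37 °C plus 30 min room-temperature dye loading | assay system = stable human MrgX1 HEK293 cell line | input = fifteen thousand cells per well | signal = kinetic calcium dye fluorescence, Fluo-4 NW | dosing = compound delivered in addition one of three | read-out = B-scored fluorescence response ratio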
# MrgX1 antag: antagonists of human MrgX1 receptor, primary screen, HEK293 cells, Fluo-4 calcium flux. Mas-related G-protein coupled receptor member X1 (Homo sapiens), Q96LB2. BAM8-22 antagonism; hits give low values. B-score at 10 µM. 1.3% of 310,000 active. AID 588676, 2011;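 active = calcium-response B-score plate-corrected more than 3 library SD below zero, starting fluorescence within 5 deviations, no agonist response on first addition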;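 note: peak minus trough fluorescence over baseline after final BAM8-22 challenge near maximal dose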
# RGS4 block: RGS4 inhibitors, primary screen, cell-based, HEK293 M3R inducible RGS4, calcium flux; AID 463165, 2010; Regulator of G-protein signaling 4 (Homo sapiens), P49798; 0.45% of 310,000 active; B-score at 10 µM; Fluo-4 calcium flux; hits give high values; triggered by carbachol at its EC20;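 active = B-score, a plate-corrected calcium signal, over three deviations above library mean, with baseline fluorescence within five deviations of library mean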;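 note: RGS4 expression induced by doxycycline in cells with stable M3 receptor; B-score is computed from the integrated fluorescence ratio over baseline after carbachol; higher B-score means a larger calcium signal and so more RGS4 inhibition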
# Target sequence (P49798 whole entry, looked up): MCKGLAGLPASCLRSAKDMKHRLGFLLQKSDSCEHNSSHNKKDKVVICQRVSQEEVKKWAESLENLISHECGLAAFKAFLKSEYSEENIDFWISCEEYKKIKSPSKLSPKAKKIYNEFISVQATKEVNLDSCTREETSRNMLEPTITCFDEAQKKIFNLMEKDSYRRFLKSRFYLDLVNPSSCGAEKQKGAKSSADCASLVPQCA
# RGS4 act: RGS4 potentiators or activators, primary screen, cell-based, HEK293 M3R inducible RGS4, calcium flux. 0.92% of 310,000 active. carbachol calcium flux Fluo4; hits give low values. B-score at 10 µM;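 active = B-score of the integrated calcium signal more than 4 SD below the library mean, with starting fluorescence not abnormally high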;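 note: negative B-score means reduced calcium response which marks RGS4 activation or potentiation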
#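 Test system: HEK293 cells with stable M3R and inducible RGS4; also added: carbachol at ECmax as muscarinic agonist stimulus; schedule: dye loading 30 min 37 °C, buffer rest 30 min RT; technique: kinetic calcium fluorescence imaging with Fluo4-AM dye, 2 µM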
# MrgX1 allo act: positive allosteric modulators of MrgX1, primary screen, HEK293 cells, Fluo-4 calcium flux; AID 588675, 2011; 0.63% of 310,000 active; B-score at 10 µM; Mas-related G-protein coupled receptor member X1 (Homo sapiens), Q96LB2; FDSS; hits give high values;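 active = plate-corrected calcium response at least 3 library SD above typical, normal starting fluorescence, not activating the receptor alone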;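 note: compound read alongside a low EC10 to EC30 dose of BAM8-22 agonist; peak minus trough fluorescence over baseline measured at the second addition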
# * hit, by the source's call; i = inactive; x = not tested or not shown.
SMILES,MrgX1 ag,MrgX1 antag,RGS4 block,RGS4 act,MrgX1 allo act
O=C1NC(=O)N(c2ccc(Cl)cc2)C(=O)/C1=C\c1ccc(Sc2nc3ccccc3[nH]2)o1,i,i,i,i,16.6*
COc1ccc(C(=O)C2CCCN(Cc3ccc(C)s3)C2)c(OC)c1 (configuration not stated),i,i,i,i,i
CC(=O)O[C@H]1CC[C@@]2(C)[C@H](C1)C(=O)C[C@H]1[C@@H]3CC[C@@H]4[C@@H](CN5C[C@@H](C)CC[C@H]5[C@@]4(C)O)[C@@H]3C[C@@H]12,i,i,i,-7.04*,i
Cc1ccc(C[n+]2c(-c3ccc(C)cc3)cc(-c3ccc(C)cc3)cc2-c2ccc(C)cc2)cc1,i,-13.4*,i,-7.21*,i
NC(N)=N/N=C/c1ccc(N(c2ccccc2)c2ccccc2)cc1,i,i,i,-8.3*,i
O=C(N/N=C\C1C(=O)NC(=S)N(c2ccccc2)C1=O)c1ccc(O)cc1 (configuration not stated),i,i,i,i,i
O=C(O)Cn1cc(/C=C2\C(=O)NC(=O)N(c3ccc(Cl)cc3)C2=O)c2ccccc21,i,i,i,i,i
Cc1cc(OCC(=O)O)c2c3c(c(=O)oc2c1)CCCC3,i,i,i,i,i
O=C(Cn1nc(Cc2cccnc2)c2ccccc2c1=O)N1CCC2(CC1)OCCO2,i,i,i,i,i
CC(C)(C)n1c(O)c(C=Nc2ccc3c(c2)CCC3)c(=O)[nH]c1=O,i,i,i,-7.11*,i
COC(=O)C1=C(c2cc3ccccc3o2)C[C@@H]2CC[C@H]1N2C(=O)NCc1ccc(C(F)(F)F)cc1,i,i,i,i,9.17*
C[N+]12CCC(CC1)C(=C(c1ccccc1)c1ccccc1)C2,i,i,i,-8.85*,i
O=c1[nH]c(=O)n(CCc2ccc(F)cc2)c(O)c1C=NCCCN1CCOCC1,i,i,i,i,i
CN(C)C(=O)O/N=C(\N)COc1ccc(C(C)(C)C)cc1,i,i,i,i,i
CCN(CC)c1ccc(CNCCc2ccccc2F)cc1,i,i,i,-6.97*,i
[O-]c1ccccc1-[n+]1c(-c2ccccc2)cc(-c2ccccc2)cc1-c1ccccc1,i,i,i,i,8.34*
CCCn1nc2ccccc2c1P(=O)(N1CCOCC1)N1CCOCC1,i,i,i,i,i
CC[N+](C)(CC)CCCOC(=O)C(O)(c1ccccc1)C1CCCCC1 (configuration not stated),i,i,i,-7.08*,i
COC(=O)CN1C(=O)CN=C(c2ccccc2Cl)c2cc(Br)ccc21,i,i,i,i,i
CN1C(=O)/C(=C\c2ccc(N3CCCCC3)o2)C(=O)NC1=S,28.8*,i,i,i,i
CC1=Nc2ccccc2/C1=C/c1c(O)[nH]c(=O)[nH]c1=O,i,i,i,i,i
O=C1NC(=O)N(Cc2ccccc2)C(=O)/C1=C/c1cnc(-c2ccccc2)nc1,i,i,i,i,i
CN1C(=O)C(=Cc2ccc(N3CCOCC3)o2)C(=O)N(C)C1=S,i,i,i,i,i
COP(=O)(OC)C(NC(=O)C(C)(C)C)=C(Cl)Cl,i,-5.77*,i,i,i
CC1CCC(C(C)C)C(OC(=O)Cn2c(COc3ccccc3)[n+](C)c3ccccc32)C1 (configuration not stated),i,-14.4*,i,-8.03*,i
SMILES,MrgX1 ag,MrgX1 antag,RGS4 block,RGS4 act,MrgX1 allo act
O=C1NC(=O)N(c2ccc3c(c2)OCO3)C(=O)/C1=C/c1ccsc1,i,i,i,i,i
CCC[N+]12CCC(CC1)C(C(O)(c1ccccc1)c1ccccc1)C2 (configuration not stated),i,i,i,i,i
COc1ccc(CN2C(=O)NC(=O)/C(=C\c3cccc(OC)c3OC)C2=O)cc1,i,-5.47*,i,i,i
COc1ccc(C(=O)C2CCCN(Cc3cccc(C)n3)C2)c(OC)c1 (configuration not stated),i,i,i,i,i
Cc1ccccc1-[n+]1c(-c2ccccc2)cc(-c2ccccc2)cc1-c1ccccc1,i,-7.33*,i,-8.86*,i
Cc1[nH]c2ccc(OC(F)(F)F)cc2c1CCNCc1cccc([N+](=O)[O-])c1,i,i,i,i,i
O=C1/C(=C\c2ccncc2)N2CCC1CC2,i,i,i,i,i
CCCOC(=O)c1ccc(-[n+]2c(-c3ccccc3)cc(-c3ccccc3)cc2-c2ccccc2)cc1,34*,i,i,-7.16*,i
CCn1cc(C(=O)N2CCC3(CC2)OCCO3)c(=O)c2cc(S(=O)(=O)N3CCCC3)ccc21,i,i,i,i,i
CC[N+]12CCC(CC1)C(=C(c1ccccc1)c1ccccc1)C2,i,i,i,-10*,i
COc1cccc(OP(=O)(Nc2ccccc2)Oc2cccc(OC)c2)c1,i,i,i,-9.89*,i
O=C1NC(c2cc3ccccc3nc2Cl)Nc2ccccc21 (configuration not stated),i,i,i,i,i
CN1CCN(CCOC2c3ccccc3CSc3ccc(Cl)cc32)CC1 (configuration not stated),i,-9.38*,i,i,i
CCOc1cc2c(cc1OCC)-n1cccc1C(c1cc(C)c(OC)cc1C)NC2 (configuration not stated),i,-4.93*,i,i,i
Clc1ccc(OCC#CCN2CCCCCC2)cc1,i,i,i,-7.02*,i
Clc1ccccc1NC1=NCCCS1,i,i,i,i,i
CCOc1cc2c(cc1OCC)-n1cccc1C(c1ccc(C)cc1C)NC2 (configuration not stated),i,i,i,i,i
C=C1C(=O)O[C@H]2[C@H]1[C@H](OC(=O)CC(=O)O[C@@H]1C[C@@H](C)[C@@H]3C=CC(=O)[C@@]3(C)[C@H]3OC(=O)C(=C)[C@H]13)C[C@@H](C)[C@H]1C=CC(=O)[C@]12C,i,i,i,i,i
Cc1ccn2nc(S(=O)(=O)Nc3c(F)cccc3F)nc2n1,i,i,i,i,i
Cc1cc(C=C2C(=O)NC(=S)NC2=O)c(C)n1C1CCCC1,i,i,i,i,i
COc1ccc(OC)c(N2C(=O)/C(=C/c3ccco3)C(=O)NC2=S)c1,i,i,i,i,i
CN1CCN2c3ccc(N)cc3CC3(C(=O)NC(=O)NC3=O)C2C1 (configuration not stated),x,x,i,i,x
